Data as given in ChEMBL document CHEMBL4373713, “Effect of 1-Deoxynojirimycin Isolated from Mulberry Leaves on Glucose Metabolism and Gut Microbiota in a Streptozotocin-Induced Diabetic Mouse Model” (J Nat Prod, 2019).
Active and inactive are the calls of the source.

Columns and labels:
Format in all cases: functional, organism-based
[1] = system: Mus musculus; assay: Antidiabetic activity in po dosed STZ-induced Kunming mouse model of diabetes assessed as reduction in fasting serum glucose level administered QD administered via gavage for 4 weeks and measured 2 weeks during compound dosing
Method in brief: (§1)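 Fasting serum glucose was taken from the tail tip on days 0, 7, 14, 21 and 28 in STZ (35 mg/kg i.p.)/high-fat-diet Kunming mice. Mice were gavaged once daily at 31.25, 62.5 or 125 mg/kg in 0.5 mL, n=10 per group.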

[2] = system: Mus musculus; assay: Antidiabetic activity in STZ-induced Kunming mouse model of diabetes assessed as reduction in serum glucose level 125 mg/kg, po administered QD administered via gavage for 4 weeks and measured 4 weeks during compound dosing; method in brief: as §1
[3] = system: Mus musculus; assay: Antidiabetic activity in STZ-induced Kunming mouse model of diabetes assessed as increase in glucose tolerance 31.25 to 125 mg/kg, po administered QD administered via gavage for 4 weeks and measured on day 26 followed by glucose challenge after 30 mins during compound dosing by OGTT
Method in brief: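 On treatment day 26, after a 12 h fast, diabetic mice received oral glucose at 2.0 g/kg. Tail-tip blood glucose was read at 0, 30, 60, 90 and 120 min. Daily gavage dosing was 31.25–125 mg/kg, n=10 per group.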

[4] = system: Mus musculus; assay: Antidiabetic activity in po dosed STZ-induced Kunming mouse model of diabetes assessed as reduction in fasting serum insulin level administered QD administered via gavage for 4 weeks
Method in brief: (§2)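 Fasting serum insulin was measured by commercial kit on plasma from orbital-sinus blood taken after an overnight fast at day 28. HOMA-IR was derived to assess insulin sensitivity. Diabetic mice were gavaged daily at 31.25–125 mg/kg. Mean ± SD, Duncan's test.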

[5] = system: Mus musculus; assay: Antidiabetic activity in po dosed STZ-induced Kunming mouse model of diabetes assessed as reduction in HOMA-IR index level administered QD administered via gavage for 4 weeks; method in brief: as §2
[6] = system: Mus musculus; assay: Antidiabetic activity in po dosed STZ-induced Kunming mouse model of diabetes assessed as increase in IR phosphorylation at (Tyr 999 residues) expression in liver administered QD administered via gavage for 4 weeks by Western blot analysis
Method in brief: (§3)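 Livers from diabetic mice after 28 days of daily gavage (31.25–125 mg/kg) were homogenized and spun at 14 000g, 4 °C. Proteins were run on 10% SDS-PAGE and transferred to PVDF, then blocked in 5% milk for 1 h. Primary antibodies (GK, PK, PFK, PCB, PEPCK, FBPase, G-6-Pase, p-IR Tyr999, p-IRS-1 Ser307) were applied for 1 h at 25 °C, followed by HRP anti-rabbit IgG and ECL detection. Mean ± SD, Duncan's test.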

[7] = system: Mus musculus; assay: Antidiabetic activity in po dosed STZ-induced Kunming mouse model of diabetes assessed as decrease in IRS-1 (Ser 307 residues) expression in liver administered QD administered via gavage for 4 weeks by Western blot analysis; method in brief: as §3
[8] = system: Mus musculus; assay: Antidiabetic activity in STZ-induced Kunming mouse model of diabetes assessed as reduction in TG level at 31.25 to 125 m/kg, po administered QD administered via gavage for 4 weeks
Method in brief: (§4)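 STZ/high-fat-diet diabetic Kunming mice (n=10/group) were gavaged daily for 28 days at 31.25–125 mg/kg. After an overnight fast, orbital-sinus blood was taken and plasma was spun at 1000g, 4 °C. TC, TG and HDL-C were measured by kit. LDL-C was calculated by Friedewald: TC − (HDL-C + TG/2.2), with TG below 4.5 mmol/L. Data are mean ± SD, Duncan's test.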

[9] = system: Mus musculus; assay: Antidiabetic activity in STZ-induced Kunming mouse model of diabetes assessed as increase in HDL-C level at 31.25 to 125 m/kg, po administered QD administered via gavage for 4 weeks; method in brief: as §4
[10] = system: Mus musculus; assay: Antidiabetic activity in STZ-induced Kunming mouse model of diabetes assessed as decrease in TC level at 125 m/kg, po administered QD administered via gavage for 4 weeks; method in brief: as §4
[11] = system: Mus musculus; assay: Antidiabetic activity in STZ-induced Kunming mouse model of diabetes assessed as decrease in LDL-C level at 62.5 to 125 m/kg, po administered QD administered via gavage for 4 weeks; method in brief: as §4
[12] = system: Mus musculus; assay: Antidiabetic activity in STZ-induced Kunming mouse model of diabetes assessed as increase in LPL mRNA level at 31.25 to 125 m/kg, po administered QD administered via gavage for 4 weeks by RT-PCR analysis
Method in brief: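 Liver RNA was Trizol-extracted and reverse-transcribed. qPCR ran 95 °C 10 min, then 45 cycles of 95 °C 15 s, 55 °C 20 s and 72 °C 30 s. LPL was normalized to β-actin and quantified by 2−ΔΔCt. Samples came from STZ/high-fat-diet diabetic mice gavaged daily for 28 days at 31.25–125 mg/kg.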

[13] = system: Mus musculus; assay: Antidiabetic activity in po dosed STZ-induced Kunming mouse model of diabetes assessed as reduction in ALT activity administered QD administered via gavage for 4 weeks
Method in brief: (§5)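 Diabetic mice (high-fat diet plus STZ 35 mg/kg i.p.) were dosed by gavage once daily for 28 days at 31.25–125 mg/kg. After an overnight fast at endpoint, liver and plasma were collected. ALT, hepatic glycogen and pyruvic acid were measured with commercial kits.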

[14] = system: Mus musculus; assay: Antidiabetic activity in STZ-induced Kunming mouse model of diabetes assessed as increase in hepatic glycogen level at 31.25 to 125 m/kg, po administered QD administered via gavage for 4 weeks; method in brief: as §5
[15] = system: Mus musculus; assay: Antidiabetic activity in STZ-induced Kunming mouse model of diabetes assessed as decrease in pyruvic acid level at 31.25 to 125 m/kg, po administered QD administered via gavage for 4 weeks; method in brief: as §5
[16] = system: Mus musculus; assay: Antidiabetic activity in STZ-induced Kunming mouse model of diabetes assessed as increase in GK expression level in liver at 62.5 to 125 m/kg, po administered QD administered via gavage for 4 weeks by Western blot analysis; method in brief: as §3
[17] = system: Mus musculus; assay: Antidiabetic activity in STZ-induced Kunming mouse model of diabetes assessed as increase in PK expression level in liver at 62.5 to 125 m/kg, po administered QD administered via gavage for 4 weeks by Western blot analysis; method in brief: as §3
[18] = system: Mus musculus; assay: Antidiabetic activity in STZ-induced Kunming mouse model of diabetes assessed as increase in PFK expression level in liver at 125 m/kg, po administered QD administered via gavage for 4 weeks by Western blot analysis; method in brief: as §3
[19] = system: Mus musculus; assay: Antidiabetic activity in STZ-induced Kunming mouse model of diabetes assessed as down regulation of PCB expression level in liver at 62.5 to 125 m/kg, po administered QD administered via gavage for 4 weeks by Western blot analysis; method in brief: as §3
[20] = system: Mus musculus; assay: Antidiabetic activity in STZ-induced Kunming mouse model of diabetes assessed as down regulation of PEPCK expression level in liver at 62.5 to 125 m/kg, po administered QD administered via gavage for 4 weeks by Western blot analysis; method in brief: as §3

Measured: Activity

OC[C@H]1NC[C@H](O)[C@@H](O)[C@@H]1O
active: [1] Dose-dependent effect | [2] | [3] | [4] Dose-dependent effect | [5] Dose-dependent effect | [6] Dose-dependent effect | [7] Dose-dependent effect | [8] | [9] | [10] | [11] | [12] | [13] Dose-dependent effect | [14] | [15] | [16] | [17] | [18] | [19] | [20]
